This note sets out measurements from ChEMBL document CHEMBL2069182, “Discovery and optimization of a novel series of GPR142 agonists for the treatment of type 2 diabetes mellitus” (Bioorg Med Chem Lett, 2012).

pEC50, pIC50: −log10 of the molar value.

Series [1] is described as follows: Oral bioavailability in rat at 2 mg/kg. It counts as ADME, organism-based. As to conditions: in vivo. Summed up: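 Rats given 2.0 mg/kg po; bioavailability (%F) determined against iv dosing at 0.5 mg/kg.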
A further series deals with Rattus norvegicus. As to the kind of experiment: Clearance in rat at 0.5 mg/kg, iv. The class given is ADME, organism-based. On the set-up: dose 0.5 mg/kg, route intravenous. As to conditions: in vivo. Summed up:
(§1)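 Rats dosed iv at 0.5 mg/kg; clearance, steady-state volume of distribution and mean residence time derived.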

A short description of series [2]: Metabolic stability in rat liver microsomes assessed as compound remaining after 30 mins. It counts as ADME, Microsome. To be noted: read-out: Stability. Summed up:
(§2)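 Human or rat liver microsomes incubated with compound for 30 min; percent parent remaining quantified by LC/MS in a high-throughput format.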
(Liver microsomes are a subcellular fraction often used to study metabolism.)

Series [3] concerns the target T1, Probable G-protein coupled receptor 142 (Homo sapiens) (UniProt Q7Z601).
T1 sequence (whole entry): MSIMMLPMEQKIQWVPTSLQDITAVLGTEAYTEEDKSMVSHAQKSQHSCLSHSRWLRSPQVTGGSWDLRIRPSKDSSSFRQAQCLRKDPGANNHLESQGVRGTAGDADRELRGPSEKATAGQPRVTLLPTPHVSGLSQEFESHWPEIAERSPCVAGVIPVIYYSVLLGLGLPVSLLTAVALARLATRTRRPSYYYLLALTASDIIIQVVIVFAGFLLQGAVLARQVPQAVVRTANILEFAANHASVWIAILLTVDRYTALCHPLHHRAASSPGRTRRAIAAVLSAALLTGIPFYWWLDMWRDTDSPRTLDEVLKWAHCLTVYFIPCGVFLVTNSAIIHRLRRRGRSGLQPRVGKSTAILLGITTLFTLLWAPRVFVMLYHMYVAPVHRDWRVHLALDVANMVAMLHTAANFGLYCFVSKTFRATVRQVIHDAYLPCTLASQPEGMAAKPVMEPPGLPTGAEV
The experiment in a line: Agonist activity at human GPR142 expressed in HEK293 cells assessed as inositol phosphate accumulation using [3H]-inositol after 1 hr by scintillation counting in presence of human serum relative to tryptophan. The class given is functional, cell-based. In outline: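 Transiently transfected HEK293 cells were labelled overnight with 1 µCi/mL tritiated inositol, then given graded compound in 100% human serum (in place of HBSS/0.01% BSA) with 10 mM LiCl for 1 h at 37 °C. Lysis was in ice-cold 20 mM formic acid, with SPA-bead scintillation read-out. EC50 given; Emax as % of maximal tryptophan response.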

In series [4] the target is T2, Probable G-protein coupled receptor 142 (Homo sapiens, UniProt Q7Z601).
T2 sequence (Q7Z601 whole entry): T1 sequence (whole entry)
As to the kind of experiment: Agonist activity at human GPR142 expressed in HEK293 cells assessed as inositol phosphate accumulation using [3H]-inositol after 1 hr by scintillation counting in presence of human serum. The class given is functional, cell-based. In outline:
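Same transfected HEK293 [3H]-inositol IP accumulation protocol as buffer assay, but compound incubation (10 mM LiCl, 37 °C, 1 h) run in 100% human serum instead of HBSS/0.01% BSA. Formic acid lysis, SPA bead scintillation read-out. Emax expressed as % of maximal 10 mM tryptophan response.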

Series [5] has as its target T2, Probable G-protein coupled receptor 142. As to the kind of experiment: Agonist activity at human GPR142 expressed in HEK293 cells assessed as inositol phosphate accumulation using [3H]-inositol after 1 hr by scintillation counting. The class given is functional, cell-based. In outline:
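HEK293 cells plated at 25,000/well, next day (80–90% confluent) transfected with 100 ng receptor plasmid per well by Lipofectamine; after 6 h switched to inositol-free DMEM/10% dialyzed FCS with 1 µCi/mL [3H]-inositol overnight. Washed in HBSS, then compound dilutions (DMSO) in HBSS/0.01% BSA plus 10 mM LiCl, 37 °C, 1 h. Lysed in ice-cold 20 mM formic acid, 4 °C 5 h, then yttrium silicate SPA beads, scintillation counting. Emax as % of maximal response to 10 mM tryptophan.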

Series [6] is described as follows: Metabolic stability in human liver microsomes assessed as compound remaining after 30 mins. As to conditions: read-out: Stability. It counts as ADME, Microsome. In outline: as §2
Series [7] concerns the target T1, Probable G-protein coupled receptor 142 (Homo sapiens). The experiment in a line: Agonist activity at human GPR142 expressed in HEK293 cells assessed as inositol phosphate accumulation using [3H]-inositol after 1 hr by scintillation counting relative to tryptophan. The class given is functional, cell-based. In outline: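 HEK293 cells on poly-D-lysine were transfected next day with 100 ng receptor plasmid/well, then labelled overnight with 1 µCi/mL [3H]-inositol in inositol-free DMEM/10% dialyzed FCS. Cells got graded compound in HBSS/0.01% BSA with 10 mM LiCl for 1 h at 37 °C. They were lysed in ice-cold 20 mM formic acid and counted with yttrium silicate SPA beads. EC50 given; Emax as % of maximal tryptophan response at 10 mM.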

The target of another series is CYP2D6 (Homo sapiens, UniProt P10635). As to the kind of experiment: Inhibition of CYP2D6 at 3 uM. The class given is ADME.
Sequence of CYP2D6 (P10635 whole entry): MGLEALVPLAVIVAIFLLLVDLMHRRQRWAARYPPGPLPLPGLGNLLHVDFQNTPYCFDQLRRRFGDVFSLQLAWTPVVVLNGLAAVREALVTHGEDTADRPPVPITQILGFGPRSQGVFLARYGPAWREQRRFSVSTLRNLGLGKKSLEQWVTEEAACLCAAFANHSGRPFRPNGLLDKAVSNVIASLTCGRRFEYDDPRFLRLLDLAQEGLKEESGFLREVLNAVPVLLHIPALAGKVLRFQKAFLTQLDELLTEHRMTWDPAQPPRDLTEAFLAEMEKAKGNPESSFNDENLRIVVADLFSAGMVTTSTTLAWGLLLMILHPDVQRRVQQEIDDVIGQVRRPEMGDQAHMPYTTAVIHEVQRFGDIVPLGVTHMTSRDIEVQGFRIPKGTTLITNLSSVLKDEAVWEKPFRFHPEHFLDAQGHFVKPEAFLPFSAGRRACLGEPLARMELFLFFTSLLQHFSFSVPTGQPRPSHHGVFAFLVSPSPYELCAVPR
Series [8] is described as follows: Mean residence time in rat at 0.5 mg/kg, iv. On the set-up: dose 0.5 mg/kg, route intravenous. To be noted: in vivo. The class given is ADME, organism-based. In outline: as §1
A further series addresses Cytochrome P450 2D6 (Homo sapiens, UniProt P10635). The experiment in a line: Inhibition of CYP2D6. The class given is ADME.
For another series, the target named is CYP3A4 (Homo sapiens, UniProt P08684). As to the kind of experiment: Inhibition of CYP3A4 at 3 uM. The class given is ADME.
Sequence of CYP3A4 (P08684 whole entry): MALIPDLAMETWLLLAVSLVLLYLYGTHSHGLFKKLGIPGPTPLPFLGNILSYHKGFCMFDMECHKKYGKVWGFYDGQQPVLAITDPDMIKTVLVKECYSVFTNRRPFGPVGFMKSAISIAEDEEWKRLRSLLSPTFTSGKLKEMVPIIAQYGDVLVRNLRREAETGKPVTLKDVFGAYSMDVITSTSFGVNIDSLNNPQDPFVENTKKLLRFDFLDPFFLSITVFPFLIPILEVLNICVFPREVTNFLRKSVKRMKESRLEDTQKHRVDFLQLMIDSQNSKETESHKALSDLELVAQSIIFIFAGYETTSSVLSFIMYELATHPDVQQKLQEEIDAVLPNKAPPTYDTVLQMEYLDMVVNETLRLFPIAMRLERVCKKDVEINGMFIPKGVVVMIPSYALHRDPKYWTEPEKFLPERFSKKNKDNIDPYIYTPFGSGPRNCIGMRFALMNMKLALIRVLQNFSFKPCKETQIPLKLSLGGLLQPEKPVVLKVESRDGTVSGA
Series [9] in a line: Volume of distribution at steady state in rat at 0.5 mg/kg, iv. It counts as ADME, organism-based. On the set-up: dose 0.5 mg/kg, route intravenous. To be noted: in vivo, read-out: Vdss. In outline: as §1
Another series has as its target Cytochrome P450 3A4 (Homo sapiens, UniProt P08684). The experiment in a line: Inhibition of CYP3A4. The class given is ADME.
Another series has as its target Cytochrome P450 2C9 (Homo sapiens, UniProt P11712). As to the kind of experiment: Inhibition of CYP2C9. It counts as ADME.
A further series deals with Hepatocyte. The experiment in a line: Clearance in rat hepatocytes assessed per 10^-6 cells. It counts as ADME, cell-based.
A short description of series [10]: Half life in rat hepatocytes. The class given is ADME, cell-based, Liver, Hepatocyte.

Sequence of Cytochrome P450 3A4 (P08684 whole entry): as above
Sequence of Cytochrome P450 2D6 (P10635 whole entry): as the sequence (P10635 whole entry) above
Sequence of Cytochrome P450 2C9 (P11712 whole entry): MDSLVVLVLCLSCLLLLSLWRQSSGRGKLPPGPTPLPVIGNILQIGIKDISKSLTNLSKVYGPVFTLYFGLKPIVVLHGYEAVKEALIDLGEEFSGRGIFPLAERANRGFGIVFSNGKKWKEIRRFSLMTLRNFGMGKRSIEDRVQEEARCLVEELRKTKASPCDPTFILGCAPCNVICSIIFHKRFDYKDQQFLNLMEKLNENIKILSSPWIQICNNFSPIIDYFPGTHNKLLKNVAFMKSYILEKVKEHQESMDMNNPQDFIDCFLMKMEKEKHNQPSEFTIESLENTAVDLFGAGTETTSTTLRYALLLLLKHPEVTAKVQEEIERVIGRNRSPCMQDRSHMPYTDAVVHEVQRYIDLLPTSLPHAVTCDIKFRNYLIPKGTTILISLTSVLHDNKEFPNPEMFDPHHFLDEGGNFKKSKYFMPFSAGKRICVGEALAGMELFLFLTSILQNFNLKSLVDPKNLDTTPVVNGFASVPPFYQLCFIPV

The term bioavailability denotes the share of a dose that reaches the circulation, judged against a reference dose that is usually intravenous. Low values mean little systemic uptake, high ones much systemic uptake. Usually clearance stands for a measure of how efficiently the substance is removed, as volume per time. Higher therefore signals efficient removal. As usually defined, the Emax is the maximal effect, on the per cent scale that the assay sets. A word on the pEC50: it is −log10 of the EC50, conventionally taken in molar units. Broadly, the inhibition is the relative decrease from the control value, in per cent. A lower inhibition goes with a response near the control. One may read the MRT as the average time that molecules of a dose stay in the body. For orientation: pIC50 means the IC50 on a negative log10 scale, so that one unit is a factor of ten. Low values mean a high IC50, high ones a low IC50. Molecule `Cc1cc(-c2c[nH]c(=O)c(NC(=O)[C@H](Cc3ccccc3)NCc3cscn3)c2)ccn1` yielded a bioavailability in series [1] of 19%. This molecule yielded a clearance in the series on Rattus norvegicus of 43.3 mL/min/kg. Besides, the remaining at 0.5 h in [2] was 11%; in [6], 10%. Besides, the Emax was 97% in series [3] and 90% in [7]. The figures for the negative-log EC50 (pEC50) in series [4] and in series [5] were 6.54 and 7.17, respectively. Also, the values for the inhibition at 3 µM against CYP2D6 and on CYP3A4 were 20% and 22%, respectively. In addition, the MRT in series [8] was determined as 18 min. The pIC50 against Cytochrome P450 2D6 and on Cytochrome P450 3A4 was below 4.52 each time. The Vd in series [9] was 0.75 L/kg.
Usually half-life stands for the time needed for the level to fall by half in the phase considered. Low readings indicate fast loss, high ones slow loss. As to `O=C(O)c1cc(NC(=O)[C@H](Cc2ccccc2)NCc2cscn2)cc(-c2ccncc2)c1`, the pIC50 at Cytochrome P450 2C9, against Cytochrome P450 2D6 and against Cytochrome P450 3A4 was below 4.52 throughout. In addition, in [1], the bioavailability is 0%. Besides, the clearance with Rattus norvegicus is 48.3 mL/min/kg. In series [2], the remaining at 0.5 h was determined as 74%. The pEC50 is 6.32 in series [4] and 6.96 in series [5]. This molecule yielded an MRT in [8] of 12 min. Further, in series [9], the Vd amounted to 0.5 L/kg. This molecule returned a CLH with Hepatocyte of 18 µL/min. This molecule had a half-life in [10] of 39 min.
